Screening results: PubChem, Sanford-Burnham Center for Chemical Genomics
Hits are enriched below; roughly 1.5% of the tested compounds scored in any of these assays.
CCR6 antagonist – CCR6 receptor antagonists, primary screen, cell-based, CHO-K1, luminescence, beta-arrestin, uHTS. 340,000 compounds, 0.49% hits. inhibition, % at 20 µM. CHO-K1 CCR6 PathHunter beta-arrestin, CCL20-stimulated;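 active = compounds whose inhibition of the agonist-driven luminescence signal at 20 µM reaches about 50%, limit read from the data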;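 also: cells stimulated with CCL20 at 14 nM final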
EBI2 block – EBI2 receptor antagonists, beta-arrestin recruitment, primary screen, cell-based, luminescence, 7a,25-OHC stimulation, uHTS. G-protein coupled receptor 183 (Homo sapiens), P32249. 7a,25-OHC stimulated. inhibition, % at 5 µM. 360,000 compounds, 0.81% hits. AID 651636, 2012; in the data active = inhibition above about 38%;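 also: enzyme fragment complementation signal reports receptor beta-arrestin coupling in cells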
APJ ag – agonists of human apelin receptor APJ, primary screen, CHO-K1 cells, PathHunter beta-arrestin, luminescence | activation, % at 20 µM | 0% DMSO wells, 100% apelin | 330,000 compounds, 0.11% hits | AID 2520, 2010;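 active = activation more than six SD over the plate average, tested at 20 µM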
Target sequence (P35414 whole entry, looked up): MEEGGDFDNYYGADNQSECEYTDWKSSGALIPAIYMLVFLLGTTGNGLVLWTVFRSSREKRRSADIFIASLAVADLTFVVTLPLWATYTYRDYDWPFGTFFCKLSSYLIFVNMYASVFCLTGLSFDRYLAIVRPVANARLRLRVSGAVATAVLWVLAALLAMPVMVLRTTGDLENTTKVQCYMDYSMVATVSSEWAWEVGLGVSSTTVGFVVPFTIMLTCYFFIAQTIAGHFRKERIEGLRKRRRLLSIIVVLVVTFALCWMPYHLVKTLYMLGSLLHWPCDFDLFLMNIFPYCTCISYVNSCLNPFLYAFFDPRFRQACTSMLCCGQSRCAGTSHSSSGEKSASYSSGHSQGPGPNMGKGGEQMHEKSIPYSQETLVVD
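system = engineered CHO-K1 APJ arrestin reporter cells | input = 1000 cells per well | timing = overnight seeding, 90 min compound at 25 °C, 1 h detection | measured by = enzyme-fragment complementation luminescence | read-out = beta-arrestin recruitment to APJ as agonist activity, luminescent signal | control set = negative DMSO alone, positive Apelin-13 at 10 nM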
APJ antag – antagonists of human apelin receptor APJ, primary screen, CHO-K1 cells, beta-arrestin complementation, luminescence; P35414; inhibition, % at 20 µM; 330,000 compounds, 0.32% hits; AID 2521, 2010;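 active = inhibition above about 40% at 20 µM, limit read from the data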;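 also: cells challenged with 10 nM apelin-13 agonist together with compound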
CXCR6 block – CXCR6 receptor inhibitors, primary screen, cell-based, beta-arrestin, luminescence, CHO-K1 PathHunter, 1536-well | inhibition, % at 20 µM | 360,000 compounds, 0.36% hits; in the data active = inhibition above about 34%, passing the limit was not always enough;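 also: antagonist mode with CXCL16 agonist at 10 nM final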
Target sequence (O00574 whole entry, looked up): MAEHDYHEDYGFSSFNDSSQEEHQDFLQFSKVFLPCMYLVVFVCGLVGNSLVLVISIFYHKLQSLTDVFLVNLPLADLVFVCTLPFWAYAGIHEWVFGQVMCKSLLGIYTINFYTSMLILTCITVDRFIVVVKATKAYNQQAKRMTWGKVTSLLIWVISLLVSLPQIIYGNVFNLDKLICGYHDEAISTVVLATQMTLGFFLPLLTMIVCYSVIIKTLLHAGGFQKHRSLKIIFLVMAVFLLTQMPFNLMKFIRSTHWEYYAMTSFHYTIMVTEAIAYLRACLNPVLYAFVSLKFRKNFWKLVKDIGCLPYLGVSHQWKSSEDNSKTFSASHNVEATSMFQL
EBI2 conf – EBI2 antagonist hit retest, beta-arrestin, confirmation, cell-based, single concentration, luminescence, 7a,25-OHC stimulation; shares compounds with EBI2 block; 7a,25-OHC antagonism; inhibition, % at 5 µM; 2,400 compounds, 29% hits; AID 651997, 2013;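 active = inhibition of at least 50%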
EBI2 agonist – EBI2 agonist activity of antagonist hits, confirmation, counter-screen for EBI2 antagonist project, cell-based, single concentration, agonist mode, luminescence; shares compounds with EBI2 block; EBI2-expressing cells, 60 min; 0% vehicle, 100% 7α,25-dihydroxycholesterol control; activation, % at 5 µM; 2,400 tested, under 10 active;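 active = activation of at least 50%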
bGal cs – E. coli beta-galactosidase enzyme inhibition, confirmation, counter-screen for EBI2 antagonist project, biochemical, luminescence, single concentration; shares compounds with EBI2 block; purified beta-galactosidase, luminescent Galacton Star, 15 min; inhibition, % at 5 µM; 2,400 compounds, 1% hits;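 active = replicate-average signal at least 3 plate SD below neutral wells, shown as high inhibition, flagging enzyme-inhibiting false positives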;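 also: higher means stronger loss of beta-gal luminescence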
Of the large screens only hits and unclear results are named; the others gave an inactive call (follow-up assays come after a bar, where shown).

Cc1ccccc1CSCCNC(=O)COc1ccc(Cl)cc1	EBI2 block 55.0 | EBI2 conf inactive | EBI2 agonist inactive | bGal cs inactive
COCCNC(=O)C1(C)CCN(C(=O)Cc2ccc(OC)c(OC)c2)C1 (stereo unspecified)	none (no result: CCR6 antagonist, APJ ag, APJ antag)
CCOc1ccc(-c2nc(N)nc(C)c2-c2ccc(Cl)cc2)c(O)c1	EBI2 block 55 | EBI2 conf inactive | EBI2 agonist inactive | bGal cs inactive
C=CCN(C(=O)C1CSC2(C)CCC(=O)N12)c1nc(-c2ccccc2)cs1 (stereo unspecified)	EBI2 block 48.1 | EBI2 conf 63.5 | EBI2 agonist inactive | bGal cs inactive
CCCCC(C(=O)NC1CCCC1)N(C(=O)c1snc(C(N)=O)c1N)c1ccc(C)cc1 (stereo unspecified)	EBI2 block 50.0 | EBI2 conf inactive | EBI2 agonist inactive | bGal cs inactive
CC(C)(C)CNC(=O)c1cccc2c1C(=O)c1ccc(N3CCCC3)cc1S2(=O)=O	EBI2 block 54 | EBI2 conf 61 | EBI2 agonist inactive | bGal cs inactive
COc1ccc(/C=N/NC(=O)CSc2nnc(CCCc3ccc(OC)c(C)c3)o2)cc1	EBI2 block 47 | EBI2 conf inactive | EBI2 agonist inactive | bGal cs inactive
Nn1c(SCC(=O)NCCC2=CCCCC2)nnc1C(F)(F)F	none
Cc1cc(C)c(S(=O)(=O)N(CC(=O)O)CC(=O)O)c(C)c1	none
COc1ccccc1N(CC(=O)NCCSc1ccc(Cl)cc1)S(C)(=O)=O	EBI2 block 80 | EBI2 conf 62 | EBI2 agonist inactive | bGal cs inactive
O=C1CC(c2ccccc2)CC2=C1C=Nc1ccccc1N2 (stereo unspecified)	EBI2 block 52.6 | EBI2 conf inactive | EBI2 agonist inactive | bGal cs inactive
O=[N+]([O-])c1cccc(C=NNc2ccccc2)c1	none (no result: APJ ag, APJ antag)
O=C(c1ccc(Cl)c(Cl)c1)c1cc(-c2ccccn2)c(N2CCOCC2)s1	EBI2 block 65 | EBI2 conf inactive | EBI2 agonist inactive | bGal cs inactive
O=C(O)c1[nH]c(-c2ccccc2)c2c1C(=O)N(C1CC1)C2=O	none (no result: CCR6 antagonist, APJ ag, APJ antag)
COc1ccc(OCC(=O)N2CCN(S(=O)(=O)c3ccc4c(c3)OCCO4)CC2)cc1	EBI2 block 82 (no result: CCR6 antagonist, APJ ag, APJ antag) | EBI2 conf 55 | EBI2 agonist inactive | bGal cs inactive
O=C(CSc1cccc[n+]1[O-])Nc1cc(Cl)ccc1[N+](=O)[O-]	none
NC(=O)c1nsc(C(=O)N(c2cccc(F)c2)C(C(=O)NCC2CCCO2)c2c[nH]c3ccccc23)c1N (stereo unspecified)	none
COc1cc(/C=C2\SC(N)=NC2=O)cc(Cl)c1O	none
CCOC(=O)c1c(SC)n(-c2ccccc2)c(=S)n(-c2ccccc2)c1=O	none (no result: APJ ag, APJ antag)
CC(=O)/C(C#N)=C1\NC(=O)C(Cc2ccc(C)c(C)c2)S1 (stereo unspecified)	none
CC1(C(=O)Nc2ccc3[nH]ncc3c2)CCN1C(=O)C/C=C/c1ccccc1 (stereo unspecified)	none (no result: CCR6 antagonist, APJ ag, APJ antag)
CCc1noc(C)c1C(=O)Nc1nc(-c2ccccc2)c(C(C)=O)s1	none
O=C1CC(c2ccc(F)cc2)CC2=C1C=Nc1ccccc1N2 (stereo unspecified)	EBI2 block 80.6 | EBI2 conf inactive | EBI2 agonist inactive | bGal cs inactive
O=C(COc1ccc2ccccc2c1)N1CCN(c2ccccc2O)CC1	EBI2 block 71.3 | EBI2 conf 61.6 | EBI2 agonist inactive | bGal cs inactive
COc1ccc(/C=N/NC(N)=S)cc1OC(=O)c1cccc2ccccc12	EBI2 block 56 | EBI2 conf inactive | EBI2 agonist inactive | bGal cs inactive
CN(C(=O)c1cccc(NC(=O)Cc2cccc(NC(=O)C3CCCN(C(=O)C4CCC4)C3)c2)c1)C1CCC1 (stereo unspecified)	none (no result: APJ ag, APJ antag)
CCOC(=O)CN(C(=O)CSc1nnc(CNc2ccc(F)cc2)n1C)c1ccccc1	none
COc1ccc(C(=O)C2CCN(C(=O)Nc3ccc(C)cc3)CC2)cc1	EBI2 block 49 | EBI2 conf inactive | EBI2 agonist inactive | bGal cs inactive
COc1ccc(S(=O)(=O)N2CCN(CCOc3ccc(Br)cc3)CC2)cc1OC	EBI2 block 58.2 | EBI2 conf inactive | EBI2 agonist inactive | bGal cs inactive
O=C(COC(=O)c1cc(S(=O)(=O)N2CCCCC2)ccc1N1CCOCC1)c1ccccc1Cl	EBI2 block 48 (no result: CCR6 antagonist, APJ ag, APJ antag) | EBI2 conf 65 | EBI2 agonist inactive | bGal cs inactive
CCOc1ccc(NC(=S)N(CCCN2CCOCC2)Cc2cn(C)c3ccccc23)cc1	EBI2 block 44 | EBI2 conf inactive | EBI2 agonist inactive | bGal cs inactive
CCc1nc2ccc(C(=O)NCCOc3ccc(OC)cc3)cn2c1N(CC)Cc1ccc(OC)c(OC)c1	EBI2 block 58 (no result: CCR6 antagonist, APJ ag, APJ antag) | EBI2 conf inactive | EBI2 agonist inactive | bGal cs inactive
Cc1ccc(Nc2c(-c3ccccc3O)nc3cnccn23)cc1	EBI2 block 57.4 | EBI2 conf inactive | EBI2 agonist inactive | bGal cs inactive
COc1ccccc1CNc1cc(CSc2ccc(Cl)cc2)nc(C)n1	EBI2 block 49 | EBI2 conf inactive | EBI2 agonist inactive | bGal cs inactive
C#CCNC(=O)C1=C[C@@H](c2csc3ccccc23)C[C@@H](OCc2ccc(CO)cc2)O1	none
Cc1ccc(CNC(=O)/C=C/c2ccc(S(=O)(=O)NCc3ccco3)cc2)cc1	EBI2 block 44 | EBI2 conf inactive | EBI2 agonist inactive | bGal cs inactive
CC1=NN(c2ccc(Cl)cc2)C(=O)C1C(c1ccccc1O)c1c(C)[nH]n(-c2ccc(Cl)cc2)c1=O (stereo unspecified)	EBI2 block 64.7 | EBI2 conf inactive | EBI2 agonist inactive | bGal cs inactive
O=C1CCCC2=C1C1(CCCCC1)N=C(Nc1nc3ccccc3o1)N2	EBI2 block 47 | EBI2 conf inactive | EBI2 agonist inactive | bGal cs inactive
COC(=O)c1cccc(NC(=O)c2cc3ccccc3o2)c1	EBI2 block 44 | EBI2 conf inactive | EBI2 agonist inactive | bGal cs inactive
CCc1ccc(S(=O)(=O)/N=C2\C=CC(=O)c3ccccc32)cc1	none (no result: CCR6 antagonist, EBI2 block, CXCR6 block)
Cc1cc(C)cc(N(CCC#N)C(=O)COC(=O)Cn2[nH]c(=O)c3ccccc3c2=O)c1	none
